Compounds with a hit are over-represented: about 4.3% of the library has one in this group of screens.
PREPL inh: human PREPL enzyme inhibition. Q4J6C6. recombinant PREPL, fluorescence polarization activity-based probe. inhibition, % at 5.96 µM. 320,000 tested, 0.68% active. AID 2751; in the data active means inhibition above about 43%
UBC9 SUMO inh: inhibitors of human SUMOylation (UBC9); 290,000 tested, 0.36% active; HTRF SUMOylation assay, SAE1/SAE2 + UBC9, in vitro; inhibition, % at 35 µM; P63279; AID 2006; in the data active means inhibition above about 50%, passing the limit was not always enough
UBC13 inh: human UBC13 polyubiquitination inhibition; UBC13 polyubiquitin chain formation, TR-FRET; P61088; 330,000 tested, 0.47% active; AID 485273; inhibition, % at 20 µM; in the data active means inhibition above about 45%, passing the limit was not always enough
Rin1 Abl inh: inhibitors of human Rin1-Abl protein interaction; TR-FRET Rin1/Abl binding, biochemical; inhibition, % at 7.35 µM; 360,000 tested, 0.4% active; AID 588664; in the data active means inhibition above about 5%, passing the limit was not always enough
RBBP9 inh: blocks human serine hydrolase RBBP9 | recombinant RBBP9, FP-Rh probe fluorescence polarization | AID 1515 | O75884 | inhibition, % at 7.94 µM | 220,000 tested, 0.2% active;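 active means inhibition above the campaign mean of all tested compounds plus 3 SD, cut at about 14% in these data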
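System: RBBP9 protein / Quantity: 2.5 µM RBBP9 dispensing solution, before mixing / Also added: Serine-hydrolase probe FP-Rh, 375 nM pre-mixing / Dosing: 7.94 µM single dose, 0.794% DMSO / Timing: enzyme-compound preincubation 30 min, then probe labeling 45 min, 25 °C / Signal: FP readout at 525/598 nm / Controls: DMSO-treated enzyme wells and wells lacking RBBP9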
ALR inh: human ALR oxidase inhibition via reduced H2O2; purified ALR, DTT oxidation, H2O2 HRP-luminol luminescence; inhibition, % (no concentration beside the values); 290,000 tested, 3.8% active; AID 485317;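 active means mean replicate inhibition above about 79%, with every replicate also reaching it, limit read from the data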
Of the large screens only hits and unclear results are named; the others gave an inactive call.

O=c1[nH]c2ccc(NC(=S)Nc3ccc(F)cc3)cc2[nH]1	ALR inh 90
COc1ccc(Cl)cc1S(=O)(=O)N(C)CC(=O)NCc1ccc2c(c1)OCO2	none (no result: RBBP9 inh)
COCc1cc(C)nc(N/N=C/c2ccc(-c3ccc(C(=O)O)c(Cl)c3)o2)c1C#N	ALR inh 98 (no result: UBC13 inh, Rin1 Abl inh)
CCOC(=O)/C(=C/c1c[nH]c2ccccc12)NC(C)=O	ALR inh 97
O=C(COC(=O)c1ccc(Cl)cc1O)Nc1cccnc1Cl	none
C#CCOCCOCCOCCNc1nc(N2CCOCC2)nc(N2CCN(C(=O)CCCCCCCCCCNC(=O)[C@@H](CCC(=O)O)n3cc(CCCCCN)nn3)CC2)n1	none (no result: UBC9 SUMO inh, RBBP9 inh)
CCc1nccn1CCC(=O)N1CCCC(Nc2ccc(C(C)C)cc2)C1 (centres undefined)	none (no result: RBBP9 inh)
Cc1[nH]n(-c2cccc(Cl)c2)c(=O)c1-c1ccccc1	ALR inh 84
CCOCCc1c(O)nc(SCC(=O)N2CCOCC2)[nH]c1=O	ALR inh 85 (no result: RBBP9 inh)
Cc1[nH]c2ccccc2c1-c1csc(NC(=O)CSCCO)n1	ALR inh 99
C=CCn1c(SCC(=O)NC)nc2sc3c(c2c1=O)CCC3	none
O=C(N/N=C/c1ccc2c(c1)OCO2)C(=O)Nc1ccccc1Cl	none (no result: PREPL inh, RBBP9 inh)
CN(C)CCNS(=O)(=O)c1ccc2c3c(cccc13)C(=O)N2	UBC9 SUMO inh 53 (no result: RBBP9 inh)
CC(=O)Nc1nc(-c2ccc3c(c2)CC(C)N3C(=O)C2CC2)c(C)s1 (centres undefined)	ALR inh 99 (no result: RBBP9 inh)
O=Cc1c[nH]c2ccc(S(=O)(=O)N3CCCCC3)cc12	none (no result: PREPL inh, UBC9 SUMO inh, UBC13 inh, RBBP9 inh, ALR inh)
COc1ccc(N/C=C(/C(C)=O)c2ccccc2)cc1	ALR inh 84
Cc1csc(NC(=O)CSc2nc3ccccc3c(=O)[nH]2)n1	ALR inh 99
CC(C)Oc1ccc(C2CC(=O)N(c3cccc(/C=C/C(=O)O)c3)C2=O)cc1 (centres undefined)	none (no result: RBBP9 inh)
CCC(=O)N(C)CCc1cc2c(c(OC)c1/C=N/NC(=O)[C@H]1C[C@@H]1c1ccccc1)OCO2	none (no result: ALR inh)
O=C(NNC(=O)c1ccccc1-n1cccc1)c1ccc(Cl)nc1	none (no result: UBC9 SUMO inh, RBBP9 inh)
CSc1nc(NCCOCCO)c2sc3nc(-c4ccco4)c4c(c3c2n1)CCC4	ALR inh 97
COc1ccc(C(=O)NCc2cnn(C)c2C)cc1OC1CCN(C(C)C)CC1	none (no result: RBBP9 inh)
NC(=O)c1ccc(Nc2nnc(-c3ccc(O)cc3)c3ccccc23)cc1	ALR inh 96
Cc1cc(N=Nc2ccccc2C(=O)O)c(C)c(C)c1O	ALR inh 81
CCOC(=O)C(=O)NNc1ccccc1C	ALR inh 98.4
CCN(CCNC(=O)C1CCCN(S(=O)(=O)CC)C1)c1ccccc1 (centres undefined)	ALR inh 99
COc1cc(-c2c(C#N)c(N)nc3[nH]c(=S)[nH]c(=O)c23)ccc1O	ALR inh 99 (no result: RBBP9 inh)
CCCCN1CC(=O)N2[C@H]3c4cc(C)ccc4OC[C@@H]3[C@H](C(=O)OCC)[C@]2(C)C1=O	none (no result: UBC9 SUMO inh, RBBP9 inh)
CCc1ccc(NC(=O)C(C)OC(=O)Cn2[nH]c(=O)c3ccccc3c2=O)cc1 (centres undefined)	none (no result: PREPL inh, UBC9 SUMO inh, UBC13 inh, RBBP9 inh, ALR inh)
CCCc1ccc2oc(C(=O)N3CCNC(=O)C3CC(=O)OC)c(C)c2c1 (centres undefined)	none (no result: RBBP9 inh)
CCOC(=O)c1sc2nc(CC(=O)OC)nc(NCc3ccco3)c2c1C	none (no result: PREPL inh, UBC13 inh, ALR inh)
CC(=O)Nc1ccc(S(=O)(=O)N2CCN=C2SCc2cccc(C)c2)cc1	none (no result: RBBP9 inh)
COc1ccc2nc(C)cc(SCC(=O)NNC(=O)COc3ccccc3)c2c1	none
CN(c1ccc(O)cc1)c1nc(-c2cccs2)cs1	ALR inh 98
COC(=O)CNC(c1ccccc1)c1cc(Br)ccc1N (centres undefined)	ALR inh 99
Cc1nc(N)sc1N=Nc1ccc(Br)cc1	ALR inh 98.9
COc1ccc(/C=N/Nc2nc3ccccc3[nH]2)c(OC)c1OC	ALR inh 98
